Laboratory results taken from ChEMBL document CHEMBL1127072, “Discovery and synthesis of methyl 2,5-dimethyl-4-[2- (phenylmethyl)benzoyl]-1H-pyrrole-3-carboxylate (FPL 64176) and analogues: the first examples of a new class of calcium channel activator” (J Med Chem, 1993).
pEC50: −log10 of the molar value.

Legend:
Cavia porcellus [1] = organism: Cavia porcellus; experiment: Tested for the force increase in guinea pig atria; assay type: functional
Procedure, shortened: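 Inotropic activity was measured on guinea pig atria paced at 1 Hz. EC50 is the concentration that raises developed tension to 50% of the isoprenaline maximum.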

Cavia porcellus [2] = organism: Cavia porcellus; experiment: Tested for the force value required to increase developed tension to 50% of the isoprenaline maximum at 10 uM; assay type: functional
GH3 [3] = experiment: Tested for 45 [Ca2+] uptake in rat pituitary growth hormone3 (GH3) cells; assay type: functional, cell-based
Procedure, shortened: (§1)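 ⁴⁵Ca²⁺ uptake into rat pituitary GH3 cells depolarized with 50 mM K⁺, used as the measure of channel activation. EC50 is the test concentration producing 50% of the maximal uptake obtained with Bay K 8644.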

GH3 [4] = experiment: Tested for the 50% of the maximal [Ca2+] uptake produced by Bay K 8644 at 1 uM in rats; assay type: functional, Rattus norvegicus
GH3 [5] = experiment: Tested for the increase in [Ca2+] uptake into rat pituitary growth hormone3 (GH3) cells; assay type: functional, cell-based; procedure, shortened: as §1
GH3 [6] = experiment: Tested for the increase in [Ca2+] uptake into rat pituitary growth hormone3 (GH3) cells at 10 uM; assay type: functional; conditions: read-out: Inhibition
Procedure, shortened: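 Rat pituitary GH3 cells were depolarized with 50 mM K⁺ and ⁴⁵Ca²⁺ uptake was measured at a single 10 µM test concentration. Response is expressed relative to the maximal uptake produced by Bay K 8644.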

Cavia porcellus [7] = organism: Cavia porcellus; experiment: Tested for the force increase in guinea pig atria at 100 uM; assay type: functional; conditions: read-out: Inhibition
Procedure, shortened: (§2)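 Guinea pig atria paced at 1 Hz, with developed tension recorded at a single test concentration (10, 30 or 100 µM). The increase is given as a percentage of the isoprenaline maximum.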

Cavia porcellus [8] = organism: Cavia porcellus; experiment: Tested for the force increase in guinea pig atria at 10 uM; assay type: functional; procedure, shortened: as §2
GH3 [9] = experiment: Tested for the inhibition of [Ca2+] uptake into rat pituitary growth hormone3 (GH3) cells at 10 uM; assay type: functional
Cavia porcellus [10] = organism: Cavia porcellus; experiment: Tested for the force increase in guinea pig atria at 30 uM; assay type: functional; procedure, shortened: as §2
Cavia porcellus [11] = organism: Cavia porcellus; experiment: Tested for the force value required to increase developed tension to 50% of the isoprenaline maximum at 0.3 uM; assay type: functional
GH3 [12] = experiment: Tested for the 50% of the maximal [Ca2+] uptake produced by Bay K 8644 at 10 uM in rats; assay type: functional, Rattus norvegicus

Row | Compound | pEC50 (Cavia porcellus [1]) | pEC50 (GH3 [5]) | further results
1 | COC(=O)C1=C(C)NC(C)=C([N+](=O)[O-])C1c1ccccc1C(F)(F)F (centres undefined) | 5.71 | – | Max (Cavia porcellus [2]): 61%; pEC50 (GH3 [3]): 7.82; Max (GH3 [4]): 100%
2 | COC(=O)c1c(C)[nH]c(C)c1C(=O)c1ccccc1[N+](=O)[O-] | – | – | Ca2+ uptake increase (% of Bay K 8644 maximum) at 10 µM (GH3 [6]): 0%; Atrial force increase (% of isoprenaline maximum) at 100 µM (Cavia porcellus [7]): 17%
3 | COC(=O)c1c(C(=O)c2ccccc2Cc2ccccc2)c[nH]c1C | 6.34 | 6.38 | –
4 | COC(=O)c1c(C)[nH]c(C)c1C(=O)c1c(Cl)cccc1Cl | – | – | Ca2+ uptake increase (% of Bay K 8644 maximum) at 10 µM (GH3 [6]): 0%; Atrial force increase (% of isoprenaline maximum) at 100 µM (Cavia porcellus [7]): 0%
5 | COC(=O)c1c(C)[nH]c(C)c1C(=O)c1cc(Cl)ccc1Cl | 5.40 | 6.22 | –
6 | COC(=O)c1c(C)[nH]c(C)c1C(=O)c1ccc(Cl)cc1Cl | – | – | Ca2+ uptake increase (% of Bay K 8644 maximum) at 10 µM (GH3 [6]): 0%; inhibition at 10 µM (Cavia porcellus [8]): 40%
7 | COC(=O)c1c(C)[nH]c(C)c1C(=O)c1ccccc1OC(=O)c1ccccc1O | 5.42 | 6.30 | –
8 | COC(=O)c1c(C)[nH]c(C)c1C(=O)c1ccccc1 | 4.66 | 5.27 | –
9 | COC(=O)c1c(C)[nH]c(C)c1C(=O)c1cccc(Cl)c1Cl | – | – | inhibition at 10 µM (GH3 [9]): 0%; inhibition at 30 µM (Cavia porcellus [10]): 18%
10 | COC(=O)c1c(C)[nH]c(C)c1C(=O)c1ccccc1OC | – | – | Ca2+ uptake increase (% of Bay K 8644 maximum) at 10 µM (GH3 [6]): 0%; Atrial force increase (% of isoprenaline maximum) at 100 µM (Cavia porcellus [7]): 44%
11 | COC(=O)c1c[nH]cc1C(=O)c1ccccc1Cc1ccccc1 | 5.68 | 5.21 | –
12 | COC(=O)c1c(C)[nH]c(C)c1C(=O)c1ccccc1Cc1ccccc1 | 7.31 | – | Max (Cavia porcellus [11]): 105%; pEC50 (GH3 [3]): 7.80; Max (GH3 [12]): 383%
13 | COC(=O)c1c[nH]c(C)c1C(=O)c1ccccc1Cc1ccccc1 | 6.84 | 7.05 | –
14 | COC(=O)c1ccccc1C(=O)c1c(C)[nH]c(C)c1C(=O)OC | – | – | Ca2+ uptake increase (% of Bay K 8644 maximum) at 10 µM (GH3 [6]): 0%; Atrial force increase (% of isoprenaline maximum) at 100 µM (Cavia porcellus [7]): 16%

Further lines, with some results ahead:

Row | pEC50 (Cavia porcellus [1]) | Compound | pEC50 (GH3 [5]) | further results
15 | 5.02 | COC(=O)c1c(C)[nH]c(C)c1C(=O)c1ccccc1C | 5.44 | –
16 | 4.15 | COC(=O)c1c(C)[nH]c(C)c1C(=O)c1ccccc1F | 5.89 | –
17 | 5.23 | COC(=O)c1c(C)[nH]c(C)c1C(=O)c1ccccc1I | 5.47 | –
18 | 4.85 | COC(=O)c1c(C)[nH]c(C)c1C(=O)c1ccccc1Cl | 5.48 | –
19 | 5.32 | COC(=O)c1c(C)[nH]c(C)c1C(=O)c1ccccc1C(F)(F)F | 5.37 | –
20 | 5.05 | COC(=O)c1c(C)[nH]c(C)c1C(=O)c1ccccc1Br | 5.62 | –
